Test results as given in ChEMBL document CHEMBL1125387, “Synthesis and biological action of the aminotetrahydroisoquinocarbazoles and related compounds: a new class of compounds with antiarrhythmic activity” (1992).

These molecules were tested on Mus musculus (assay: Antiarrhythmic activity in chloroform induced ventricular arrhythmia in mice, 15 min before exposure to chloroform intraperitoneal administration). Settings: not given.
Type: functional, Heart
Outline: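 Female ICR mice (20-25 g) dosed ip; 15 min later placed 2 min in 2-L glass chamber saturated with chloroform vapor (150 mL chloroform warmed at 33 °C). Chest opened, ventricular ECG recorded 1 min via silver electrodes. Dose judged effective if ventricular rate <400 bpm just after thoracotomy; 3-10 mice per dose level; ED50 for protection from ventricular tachycardia calculated.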

`Cl.N[C@@H]1Cc2c3n(c4cccc(O)c24)C(=O)C[C@H]2CCC[C@@H]1[C@@H]32` (stereo in doubt; (+)-10) was tested, and the ED50 was 5 mg/kg.

Same assay, conditions: Mus musculus, Heart, ip; read-out: ED50

`N[C@@H]1Cc2c3n(c4ccccc24)C(=O)C[C@H]2CC[C@@H]1[C@@H]32.O=C(O)/C=C/C(=O)O` and `N[C@@H]1Cc2c3n(c4ccccc24)C(=O)C[C@H]2CCC[C@@H]1[C@@H]32.O=C(O)/C=C/C(=O)O` are within 1.5-fold of each other in ED50: 40 mg/kg for the first, 32 mg/kg for the second.

Compared with `CC[C@]12CCC[C@@H]3[C@H]1c1c(c4c(O)cccc4n1C(=O)C2)C[C@H]3C(=O)NN`, `CC[C@@]12CCC[C@H]3[C@H](N)Cc4c(n(c5cccc(O)c45)C(=O)C1)[C@H]32.Cl` is lower in ED50: > 40 mg/kg for the first, 6 mg/kg for the second.

`N[C@@H]1Cc2c3n(c4ccccc24)C(=O)C[C@H]2CCCC[C@@H]1[C@@H]32.O=C(O)/C=C/C(=O)O` and `N[C@@H]1Cc2c3n(c4ccccc24)C(=O)CC[C@H]3C1.O=C(O)/C=C/C(=O)O` cannot be ordered by ED50: 80 mg/kg for the first, > 40 mg/kg for the second.

Going from `CC[C@]12CCC[C@@H]3[C@H]1c1c(c4cc(O)ccc4n1C(=O)C2)C[C@H]3C(=O)NCCN1CCCC1` to `CC[C@]12CCC[C@@H]3[C@H]1c1c(c4cc(O)ccc4n1C(=O)C2)C[C@H]3C(=O)OCCN1CCN(C)CC1`, the ED50 falls from > 40 mg/kg to 34 mg/kg.

First: CCCC[C@@]12CCC[C@H]3[C@H](N)Cc4c(n(c5ccc(O)cc45)C(=O)C1)[C@H]32
Second: C[C@@]12CCC[C@H]3[C@H](N)Cc4c(n(c5ccc(O)cc45)C(=O)C1)[C@H]32
The ED50 of the first is lower: 12 mg/kg for the first, > 40 mg/kg for the second.

First: CC(C)[C@@]12CCC[C@H]3[C@H](N)Cc4c(n(c5ccc(O)cc45)C(=O)C1)[C@H]32
Second: N[C@@H]1Cc2c3n(c4ccc(O)cc24)C(=O)C[C@@]2(Cc4ccccc4)CCC[C@@H]1[C@@H]32
The ED50 of the first is lower: 8.4 mg/kg for the first, > 40 mg/kg for the second.

`N[C@@H]1Cc2c3n(c4ccc(O)cc24)C(=O)C[C@@]2(CCc4ccccc4)CCC[C@@H]1[C@@H]32` and `N[C@@H]1Cc2c3n(c4cccc(O)c24)C(=O)C[C@@]2(CCc4ccccc4)CCC[C@@H]1[C@@H]32` cannot be ordered by ED50: > 40 mg/kg for the first, > 40 mg/kg for the second.

`N[C@@H]1Cc2c3n(c4ccc(O)cc24)C(=O)C[C@H]2CCC[C@@H]1[C@@H]32` and `Cl.N[C@@H]1Cc2c3n(c4cc(O)c(O)cc24)C(=O)C[C@H]2CCC[C@@H]1[C@@H]32` cannot be ordered by ED50: > 40 mg/kg for the first, > 40 mg/kg for the second.

Going from `CC[C@@]12CCC[C@H]3CCc4c(n(c5ccccc45)C(=O)C1)[C@H]32` to `CCC[C@@]12CCC[C@H]3[C@H](N)Cc4c(n(c5cccc(O)c45)C(=O)C1)[C@H]32.Cl`, the ED50 falls from > 40 mg/kg to 20 mg/kg.

Compared with `Cl.NCCc1cn(C(=O)CC2CCCCC2)c2ccccc12`, `C[C@@]12CCC[C@H]3[C@H](N)Cc4c(n(c5cccc(O)c45)C(=O)C1)[C@H]32.Cl` is 6-fold lower in ED50: 48 mg/kg for the first, 8 mg/kg for the second.

First: CC[C@@]12CCC[C@H]3[C@H](N)Cc4c(n(c5cc(O)c(O)cc45)C(=O)C1)[C@H]32.Cl
Second: CCC[C@@]12CCC[C@H]3[C@H](N)Cc4c(n(c5cc(O)c(O)cc45)C(=O)C1)[C@H]32.Cl
The ED50 of the first is 2.9-fold lower: 7 mg/kg for the first, 20 mg/kg for the second.

`C[C@@]12CCC[C@H]3[C@H](N)Cc4c(n(c5cc(O)c(O)cc45)C(=O)C1)[C@H]32.Cl` and `CC[C@@]12CCC[C@H]3[C@H](N)Cc4c(n(c5cc(OC)c(OC)cc45)C(=O)C1)[C@H]32.Cl` are the same in ED50: 34 mg/kg for the first, 34 mg/kg for the second.

`Cl.N[C@@H]1Cc2c3n(c4cccc(O)c24)C(=O)C[C@H]2CCC[C@@H]1[C@@H]32` (stereo in doubt; 10) and `CC(C)N(CCC(C(N)=O)(c1ccccc1)c1ccccn1)C(C)C` (configuration not stated) [DISOPYRAMIDE] are within 1.5-fold of each other in ED50: 10 mg/kg for the first, 11.8 mg/kg for the second.
